Legend:
[1] = target: T1, 5-hydroxytryptamine receptor 4 (Homo sapiens, UniProt Q13639); assay: Antagonistic activity at human 5HT4 receptor expressed in HEK293 cells assessed as inhibition of 5-HT stimulated ADCY activity after 20 mins; assay type: functional, cell-based
Method in brief: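 Membranes from HEK293 cells stably expressing human 5-HT4(b) at low level (400 fmol/mg). Adenylyl cyclase activity was stimulated by 1 µM 5-HT with 21 antagonist concentrations, 0.1 mM [α-32P]ATP, 4 mM MgCl2, 1 mM IBMX, GTP and ATP-regenerating system, 32 °C, 20 min. [32P]cAMP was isolated on Dowex/alumina columns. IC50 was fitted by non-linear regression and Kb calculated using 5-HT EC50.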

[2] = target: T1, 5-hydroxytryptamine receptor 4; assay: Antagonistic activity at human 5HT4 receptor expressed in HEK293 cells; assay type: functional, cell-based
[3] = target: T1, 5-hydroxytryptamine receptor 4; assay: Displacement of [3H]GR113808 from human 5HT4 receptor expressed in HEK293 cells by liquid scintillation counting; assay type: cell-based
Method in brief: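 Membranes from HEK293 line stably expressing human 5-HT4(b) at high level (5000 fmol/mg). Incubated with 0.3 nM [3H]GR113808 and 21 competitor concentrations in Tris-HCl pH 7.5, EDTA, EGTA, 2 mM MgCl2, ascorbate, 0.1% BSA, 100 µM GTP, room temperature 1 h. Filtered onto PEI-soaked filters, washed, scintillation counted. Ki derived from IC50 via Ki = IC50/(1+L/Kd).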

[4] = Lipophilicity, log D of the compound in octanol buffer at pH 7.4; assay type: physicochemical
Method in brief: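 Distribution between octanol and aqueous buffer at pH 7.4. Both phases were diluted and ligand concentration in each measured by HPLC. Not determined where micelles formed.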

Histamine H3 receptor = Histamine H3 receptor (Homo sapiens, UniProt Q9Y5N1); assay: Binding affinity to Histamine receptor H3
[5] = target: 5-hydroxytryptamine receptor 1A (Homo sapiens, UniProt P08908); assay: Binding affinity to 5HT1A receptor
[6] = Binding affinity to GABA receptor BDZ-site
[7] = target: 5-hydroxytryptamine receptor 5A (Homo sapiens, UniProt P47898); assay: Binding affinity to 5HT5A receptor
[8] = target: Alpha-1D adrenergic receptor (Homo sapiens, UniProt P25100); assay: Binding affinity to Alpha-1D adrenergic receptor
[9] = target: Kappa-type opioid receptor (Homo sapiens, UniProt P41145); assay: Binding affinity to opioid receptor KOR
[10] = target: Alpha-2C adrenergic receptor (Homo sapiens, UniProt P18825); assay: Binding affinity to Alpha-2C adrenergic receptor
Mu-type opioid receptor = Mu-type opioid receptor (Homo sapiens, UniProt P35372); assay: Binding affinity to opioid receptor MOR
[11] = target: Delta-type opioid receptor (Homo sapiens, UniProt P41143); assay: Binding affinity to opioid receptor DOR
[12] = target: 5-hydroxytryptamine receptor 1B (Homo sapiens, UniProt P28222); assay: Binding affinity to 5HT1B receptor
[13] = target: 5-hydroxytryptamine receptor 2C (Homo sapiens, UniProt P28335); assay: Binding affinity to 5HT2C receptor
D(1A) dopamine receptor = D(1A) dopamine receptor (Homo sapiens, UniProt P21728); assay: Binding affinity to dopamine receptor D1
[14] = target: Muscarinic acetylcholine receptor M5 (Homo sapiens, UniProt P08912); assay: Binding affinity to muscarinic acetylcholine receptor M5
[15] = target: Muscarinic acetylcholine receptor M4 (Homo sapiens, UniProt P08173); assay: Binding affinity to muscarinic acetylcholine receptor M4
[16] = target: 5-hydroxytryptamine receptor 6 (Homo sapiens, UniProt P50406); assay: Binding affinity to 5HT6 receptor
[17] = target: Beta-2 adrenergic receptor (Homo sapiens, UniProt P07550); assay: Binding affinity to beta2 adrenergic receptor
[18] = target: Beta-3 adrenergic receptor (Homo sapiens, UniProt P13945); assay: Binding affinity to beta3 adrenergic receptor
[19] = target: 5-hydroxytryptamine receptor 2A (Homo sapiens, UniProt P28223); assay: Binding affinity to 5HT2A receptor
[20] = target: Alpha-1B adrenergic receptor (Homo sapiens, UniProt P35368); assay: Binding affinity to Alpha-1B adrenergic receptor
D(1B) dopamine receptor = D(1B) dopamine receptor (Homo sapiens, UniProt P21918); assay: Binding affinity to dopamine receptor D5
[21] = target: 5-hydroxytryptamine receptor 1D (Homo sapiens, UniProt P28221); assay: Binding affinity to 5HT1D receptor
[22] = target: Alpha-2A adrenergic receptor (Homo sapiens, UniProt P08913); assay: Binding affinity to alpha2A adrenergic receptor
[23] = Binding affinity to GABA-A receptor muscimol site
[24] = Binding affinity to opioid receptor Sigma2
[25] = target: Sodium-dependent dopamine transporter (Homo sapiens, UniProt Q01959); assay: Binding affinity to DAT
D(2) dopamine receptor = D(2) dopamine receptor (Homo sapiens, UniProt P14416); assay: Binding affinity to dopamine receptor D2
Histamine H2 receptor = Histamine H2 receptor (Homo sapiens, UniProt P25021); assay: Binding affinity to Histamine receptor H2
D(4) dopamine receptor = D(4) dopamine receptor (Homo sapiens, UniProt P21917); assay: Binding affinity to dopamine receptor D4
[26] = target: Alpha-2B adrenergic receptor (Homo sapiens, UniProt P18089); assay: Binding affinity to alpha2B adrenergic receptor
D(3) dopamine receptor = D(3) dopamine receptor (Homo sapiens, UniProt P35462); assay: Binding affinity to dopamine receptor D3
[27] = target: 5-hydroxytryptamine receptor 2B (Homo sapiens, UniProt P41595); assay: Binding affinity to 5HT2B receptor
[28] = target: Muscarinic acetylcholine receptor M2 (Homo sapiens, UniProt P08172); assay: Binding affinity to muscarinic acetylcholine receptor M2
Histamine H4 receptor = Histamine H4 receptor (Homo sapiens, UniProt Q9H3N8); assay: Binding affinity to Histamine receptor H4
[29] = target: Beta-1 adrenergic receptor (Homo sapiens, UniProt P08588); assay: Binding affinity to beta1 adrenergic receptor
[30] = target: Muscarinic acetylcholine receptor M1 (Homo sapiens, UniProt P11229); assay: Binding affinity to muscarinic acetylcholine receptor M1
[31] = target: Sigma non-opioid intracellular receptor 1 (Homo sapiens, UniProt Q99720); assay: Binding affinity to opioid receptor Sigma1
[32] = target: 5-hydroxytryptamine receptor 3A (Homo sapiens, UniProt P46098); assay: Binding affinity to 5HT3 receptor
[33] = target: Sodium-dependent serotonin transporter (Homo sapiens, UniProt P31645); assay: Binding affinity to SERT
[34] = target: 5-hydroxytryptamine receptor 7 (Homo sapiens, UniProt P34969); assay: Binding affinity to 5HT7 receptor
[35] = target: Muscarinic acetylcholine receptor M3 (Homo sapiens, UniProt P20309); assay: Binding affinity to muscarinic acetylcholine receptor M3
Histamine H1 receptor = Histamine H1 receptor (Homo sapiens, UniProt P35367); assay: Binding affinity to Histamine receptor H1
[36] = target: 5-hydroxytryptamine receptor 1E (Homo sapiens, UniProt P28566); assay: Binding affinity to 5HT1E receptor
[37] = target: Alpha-1A adrenergic receptor (Homo sapiens, UniProt P35348); assay: Binding affinity to alpha1A adrenergic receptor
Alpha-1A adrenergic receptor, sequence (P35348 whole entry): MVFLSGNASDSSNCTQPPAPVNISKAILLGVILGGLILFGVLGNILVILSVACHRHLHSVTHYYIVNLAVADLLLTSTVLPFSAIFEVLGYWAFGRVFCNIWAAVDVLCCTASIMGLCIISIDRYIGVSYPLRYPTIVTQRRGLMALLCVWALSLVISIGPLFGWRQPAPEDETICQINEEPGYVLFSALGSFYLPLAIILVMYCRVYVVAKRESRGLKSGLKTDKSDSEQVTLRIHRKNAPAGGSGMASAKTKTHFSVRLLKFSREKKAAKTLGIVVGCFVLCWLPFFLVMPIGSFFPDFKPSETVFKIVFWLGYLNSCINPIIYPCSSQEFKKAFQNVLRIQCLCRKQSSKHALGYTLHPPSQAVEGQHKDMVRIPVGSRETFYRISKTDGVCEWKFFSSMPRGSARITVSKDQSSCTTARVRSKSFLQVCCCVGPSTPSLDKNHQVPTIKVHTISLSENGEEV

T1 sequence (Q13639 whole entry): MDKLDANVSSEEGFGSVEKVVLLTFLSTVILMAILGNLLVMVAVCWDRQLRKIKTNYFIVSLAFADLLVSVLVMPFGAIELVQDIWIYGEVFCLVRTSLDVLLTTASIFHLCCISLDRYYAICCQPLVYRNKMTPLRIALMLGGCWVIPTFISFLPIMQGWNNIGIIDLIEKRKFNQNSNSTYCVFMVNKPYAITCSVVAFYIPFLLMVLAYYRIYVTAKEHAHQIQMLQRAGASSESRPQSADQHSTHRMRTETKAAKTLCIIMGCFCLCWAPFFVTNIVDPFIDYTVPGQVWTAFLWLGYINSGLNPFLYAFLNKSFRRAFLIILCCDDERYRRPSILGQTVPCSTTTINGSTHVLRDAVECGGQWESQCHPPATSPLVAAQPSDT
Muscarinic acetylcholine receptor M3, sequence (P20309 whole entry): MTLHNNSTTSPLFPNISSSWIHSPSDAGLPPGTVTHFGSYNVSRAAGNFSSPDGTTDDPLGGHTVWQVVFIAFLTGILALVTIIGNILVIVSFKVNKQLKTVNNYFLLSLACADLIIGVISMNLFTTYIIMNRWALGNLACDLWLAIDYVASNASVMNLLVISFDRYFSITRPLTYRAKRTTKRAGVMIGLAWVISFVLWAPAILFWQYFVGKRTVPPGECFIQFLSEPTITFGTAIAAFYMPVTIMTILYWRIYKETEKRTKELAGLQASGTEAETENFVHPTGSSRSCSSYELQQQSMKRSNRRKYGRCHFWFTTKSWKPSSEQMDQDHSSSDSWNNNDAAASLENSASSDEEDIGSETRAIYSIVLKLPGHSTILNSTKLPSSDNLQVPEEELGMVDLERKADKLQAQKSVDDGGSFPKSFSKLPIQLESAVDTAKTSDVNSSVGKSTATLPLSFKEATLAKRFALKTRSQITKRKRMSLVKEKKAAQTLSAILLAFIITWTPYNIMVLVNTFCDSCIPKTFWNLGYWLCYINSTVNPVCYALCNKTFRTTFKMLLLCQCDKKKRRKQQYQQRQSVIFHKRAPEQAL
5-hydroxytryptamine receptor 1B, sequence (P28222 whole entry): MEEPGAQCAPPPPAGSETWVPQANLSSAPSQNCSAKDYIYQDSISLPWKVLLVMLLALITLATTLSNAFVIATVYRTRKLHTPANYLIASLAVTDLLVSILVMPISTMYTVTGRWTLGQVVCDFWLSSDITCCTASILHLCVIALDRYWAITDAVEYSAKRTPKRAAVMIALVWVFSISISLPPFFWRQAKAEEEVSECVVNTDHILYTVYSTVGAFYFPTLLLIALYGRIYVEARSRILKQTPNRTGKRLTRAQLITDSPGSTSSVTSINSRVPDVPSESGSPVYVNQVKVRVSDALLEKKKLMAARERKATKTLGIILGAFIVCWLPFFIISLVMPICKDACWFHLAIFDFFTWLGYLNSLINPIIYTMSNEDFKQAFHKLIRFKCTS
Beta-2 adrenergic receptor, sequence (P07550 whole entry): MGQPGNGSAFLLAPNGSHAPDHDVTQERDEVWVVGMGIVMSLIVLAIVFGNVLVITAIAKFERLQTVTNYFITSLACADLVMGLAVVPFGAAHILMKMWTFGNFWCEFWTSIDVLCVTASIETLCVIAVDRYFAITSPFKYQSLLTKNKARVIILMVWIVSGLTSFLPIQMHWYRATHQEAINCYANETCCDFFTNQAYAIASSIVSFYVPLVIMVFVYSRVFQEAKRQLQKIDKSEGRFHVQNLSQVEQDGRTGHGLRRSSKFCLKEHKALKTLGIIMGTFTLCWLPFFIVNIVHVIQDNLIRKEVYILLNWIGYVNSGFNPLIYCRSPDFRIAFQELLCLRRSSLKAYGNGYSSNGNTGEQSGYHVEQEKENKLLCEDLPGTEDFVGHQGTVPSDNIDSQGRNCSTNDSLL
Muscarinic acetylcholine receptor M2, sequence (P08172 whole entry): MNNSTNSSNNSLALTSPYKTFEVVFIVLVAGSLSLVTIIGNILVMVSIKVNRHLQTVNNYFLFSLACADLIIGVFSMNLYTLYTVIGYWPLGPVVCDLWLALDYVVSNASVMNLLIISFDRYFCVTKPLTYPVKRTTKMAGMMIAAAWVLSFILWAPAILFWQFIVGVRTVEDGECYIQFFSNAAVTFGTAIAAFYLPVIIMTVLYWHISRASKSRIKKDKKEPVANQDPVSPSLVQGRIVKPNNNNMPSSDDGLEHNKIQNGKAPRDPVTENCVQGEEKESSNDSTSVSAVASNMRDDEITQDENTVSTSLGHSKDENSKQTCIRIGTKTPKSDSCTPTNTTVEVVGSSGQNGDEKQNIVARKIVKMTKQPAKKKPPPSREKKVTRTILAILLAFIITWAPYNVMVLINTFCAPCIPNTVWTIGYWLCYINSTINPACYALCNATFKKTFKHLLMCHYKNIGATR
D(1B) dopamine receptor, sequence (P21918 whole entry): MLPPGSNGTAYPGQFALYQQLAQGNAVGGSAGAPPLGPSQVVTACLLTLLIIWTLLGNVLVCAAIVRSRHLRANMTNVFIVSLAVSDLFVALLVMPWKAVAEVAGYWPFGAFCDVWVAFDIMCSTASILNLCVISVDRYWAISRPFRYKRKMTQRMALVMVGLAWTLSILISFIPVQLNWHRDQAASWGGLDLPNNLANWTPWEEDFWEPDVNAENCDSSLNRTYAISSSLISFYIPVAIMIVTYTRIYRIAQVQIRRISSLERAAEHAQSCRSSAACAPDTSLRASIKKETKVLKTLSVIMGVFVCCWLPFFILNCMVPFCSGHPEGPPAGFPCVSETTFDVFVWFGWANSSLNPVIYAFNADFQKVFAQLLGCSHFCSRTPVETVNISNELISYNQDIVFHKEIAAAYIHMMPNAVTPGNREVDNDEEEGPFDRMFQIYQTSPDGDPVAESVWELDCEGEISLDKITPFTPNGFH
Histamine H1 receptor, sequence (P35367 whole entry): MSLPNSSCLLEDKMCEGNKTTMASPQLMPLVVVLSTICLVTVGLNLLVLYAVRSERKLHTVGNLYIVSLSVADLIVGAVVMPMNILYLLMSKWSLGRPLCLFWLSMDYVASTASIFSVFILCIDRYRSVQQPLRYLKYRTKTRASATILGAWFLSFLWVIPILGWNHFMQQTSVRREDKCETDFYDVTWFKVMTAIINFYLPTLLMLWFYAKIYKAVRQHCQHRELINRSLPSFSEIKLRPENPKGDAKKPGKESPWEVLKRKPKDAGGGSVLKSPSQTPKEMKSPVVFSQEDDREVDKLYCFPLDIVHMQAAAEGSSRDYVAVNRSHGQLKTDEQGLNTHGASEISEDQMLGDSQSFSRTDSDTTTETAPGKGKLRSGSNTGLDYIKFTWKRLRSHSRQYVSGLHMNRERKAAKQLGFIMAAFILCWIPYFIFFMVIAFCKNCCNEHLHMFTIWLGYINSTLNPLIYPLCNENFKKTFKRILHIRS
Alpha-1D adrenergic receptor, sequence (P25100 whole entry): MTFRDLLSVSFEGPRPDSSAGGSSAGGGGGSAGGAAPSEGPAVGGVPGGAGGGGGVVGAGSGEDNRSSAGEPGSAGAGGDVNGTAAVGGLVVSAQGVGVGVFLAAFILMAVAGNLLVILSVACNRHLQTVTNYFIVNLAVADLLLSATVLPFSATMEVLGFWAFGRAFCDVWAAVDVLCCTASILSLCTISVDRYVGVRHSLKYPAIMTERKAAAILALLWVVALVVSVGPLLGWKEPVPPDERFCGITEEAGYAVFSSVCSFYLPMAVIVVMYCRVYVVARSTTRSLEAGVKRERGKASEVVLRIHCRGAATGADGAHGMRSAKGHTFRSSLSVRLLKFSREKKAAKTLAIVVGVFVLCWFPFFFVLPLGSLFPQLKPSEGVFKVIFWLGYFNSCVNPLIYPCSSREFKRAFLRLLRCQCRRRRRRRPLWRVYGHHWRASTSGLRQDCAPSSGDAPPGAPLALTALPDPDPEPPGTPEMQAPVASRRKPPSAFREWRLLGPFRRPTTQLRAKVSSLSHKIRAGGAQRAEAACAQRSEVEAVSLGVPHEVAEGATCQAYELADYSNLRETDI
Alpha-2A adrenergic receptor, sequence (P08913 whole entry): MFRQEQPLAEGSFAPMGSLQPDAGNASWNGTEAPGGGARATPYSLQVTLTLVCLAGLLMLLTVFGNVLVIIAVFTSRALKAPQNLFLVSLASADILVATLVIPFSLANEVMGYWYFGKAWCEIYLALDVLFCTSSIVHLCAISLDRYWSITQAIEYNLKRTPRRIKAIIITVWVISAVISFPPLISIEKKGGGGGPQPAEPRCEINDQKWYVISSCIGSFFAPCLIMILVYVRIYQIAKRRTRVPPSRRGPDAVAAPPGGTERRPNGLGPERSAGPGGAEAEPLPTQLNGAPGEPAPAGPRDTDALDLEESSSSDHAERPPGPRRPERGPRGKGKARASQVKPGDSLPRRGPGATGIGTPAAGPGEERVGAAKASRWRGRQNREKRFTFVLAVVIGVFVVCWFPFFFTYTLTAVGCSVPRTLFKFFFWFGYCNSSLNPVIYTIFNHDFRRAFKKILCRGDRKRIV
Sigma non-opioid intracellular receptor 1, sequence (Q99720 whole entry): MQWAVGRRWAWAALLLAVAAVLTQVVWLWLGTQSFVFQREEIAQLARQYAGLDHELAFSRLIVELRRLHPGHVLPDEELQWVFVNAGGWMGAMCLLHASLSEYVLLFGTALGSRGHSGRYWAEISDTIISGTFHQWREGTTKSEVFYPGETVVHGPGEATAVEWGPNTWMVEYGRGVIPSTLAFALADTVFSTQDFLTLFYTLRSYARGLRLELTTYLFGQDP

Question: What does the source list for `Cn1cc(C(=O)OCC2CCN(CCNS(C)(=O)=O)CC2)c2ccccc21`?
Answer: pKb [1]: 9.24; Ki [2]: 7.41e-05 µM

Question: Which results are given for `O=C(O)CCCN1CCC(CNC(=O)c2c3n(c4ccccc24)CCCO3)CC1`?
Answer: Ki [3]: 2000 pM; pKb [1]: 7.96; logD [4]: -1.2

Question: Which Ki [3] does the source give for `O=C(O)CN1CCC(CNC(=O)c2c3n(c4ccccc24)CCCO3)CC1` here?
Answer: The Ki was 2820 pM.

Question: And the pKb [1]?
Answer: The pKb was 7.91.

Question: What about the logD [4] of the same compound?
Answer: Its logD is -1.1.

Question: With `CC(C)(C)OC(=O)CCCN1CCC(CNC(=O)c2c3n(c4ccccc24)CCCO3)CC1` as the compound, how does the Ki [3] read?
Answer: Its Ki is 234 pM.

Question: And the pKb [1]?
Answer: Its pKb is 9.47.

Question: What does the source list for `COC(=O)CCCCCN1CCC(CNC(=O)c2c3n(c4ccccc24)CCCO3)CC1`?
Answer: Ki (Histamine H3 receptor): > 10 µM; Ki [5]: > 10 µM; pKi [6]: < 5; Ki [7]: > 10 µM; Ki [8]: > 10 µM; Ki [9]: > 10 µM; Ki [10]: > 10 µM; Ki (Mu-type opioid receptor): > 10 µM; Ki [11]: > 10 µM; Ki [12]: > 10 µM; Ki [13]: > 10 µM; Ki (D(1A) dopamine receptor): > 10 µM; Ki [14]: > 10 µM; Ki [15]: > 10 µM; Ki [16]: > 10 µM; Ki [17]: > 10 µM; Ki [18]: > 10 µM; Ki [3]: 107 pM; pKb [1]: 9.13; Ki [19]: 6.31 µM; Ki [20]: > 10 µM; Ki (D(1B) dopamine receptor): > 10 µM; Ki [21]: 3.16 µM; Ki [22]: > 10 µM; pKi [23]: < 5; pKi [24]: < 5; Ki [25]: > 10 µM; Ki (D(2) dopamine receptor): > 10 µM; Ki (Histamine H2 receptor): 3.16 µM; Ki (D(4) dopamine receptor): > 10 µM; Ki [26]: 1.26 µM; Ki (D(3) dopamine receptor): > 10 µM; Ki [27]: 0.316 µM; Ki [28]: 2.51 µM; Ki (Histamine H4 receptor): > 10 µM; Ki [29]: > 10 µM; Ki [30]: > 10 µM; logD [4]: 2.2; Ki [31]: 0.398 µM; Ki [32]: 2.51 µM; Ki [33]: > 10 µM; Ki [34]: > 10 µM; Ki [35]: > 10 µM; Ki (Histamine H1 receptor): 1.26 µM; Ki [36]: > 10 µM; Ki [37]: > 10 µM

Question: Which results are given for `O=C(O)c1ccc(CN2CCC(CNC(=O)c3c4n(c5ccccc35)CCCO4)CC2)cc1`?
Answer: Ki [3]: 5010 pM; pKb [1]: 7.25

Question: What does the source list for `CCCCN1CCC(CNC(=O)c2c3n(c4ccccc24)CCCO3)CC1` [PIBOSEROD]?
Answer: Ki [3]: 52.5 pM; pKb [1]: 9.26; logD [4]: 2.2

Question: Which results are given for `COC(=O)CCCCCCCCCN1CCC(CNC(=O)c2c3n(c4ccccc24)CCCO3)CC1`?
Answer: Ki [3]: 195 pM; pKb [1]: 9.33

Question: For `COC(=O)CCCCCCCCCCCN1CCC(CNC(=O)c2c3n(c4ccccc24)CCCO3)CC1`, which Ki [3] is on record?
Answer: The Ki was 339 pM.

Question: What about the pKb [1] of the same compound?
Answer: Its pKb is 9.89.

Question: For `O=C(O)CCCN1CCC(CNC(=O)c2c[nH]c3ccccc23)CC1`, which pKb [1] is on record?
Answer: Its pKb is 4.62.

Question: And the Ki [2]?
Answer: Its Ki is 3.63 µM.

Question: Which Ki [3] does the source give for `CC(C)(C)OC(=O)CCCCCN1CCC(CNC(=O)c2c3n(c4ccccc24)CCCO3)CC1` here?
Answer: The Ki was 53.7 pM.

Question: What about the pKb [1] of the same compound?
Answer: The pKb was 9.89.

Question: For `O=C(CCCCCN1CCC(CNC(=O)c2c3n(c4ccccc24)CCCO3)CC1)OCc1ccccc1`, which Ki [3] is on record?
Answer: Its Ki is 141 pM.

Question: What about the pKb [1] of the same compound?
Answer: The pKb was 10.2.

Question: With `O=C(O)CCN1CCC(CNC(=O)c2c3n(c4ccccc24)CCCO3)CC1` as the compound, how does the Ki [3] read?
Answer: Its Ki is 1120 pM.

Question: And the pKb [1]?
Answer: Its pKb is 8.08.

Question: And the logD [4]?
Answer: Its logD is -1.3.

Source: ChEMBL document CHEMBL1629440, “Synthesis and pharmacological properties of novel hydrophilic 5-HT4 receptor antagonists” (Bioorg Med Chem, 2010)
